Shown are actives, neighbours in structure and some others; about 1.6% of the full set was active somewhere.
ADAM17 inh = inhibitors of human ADAM17. recombinant ADAM17, EDANS/DABCYL FRET peptide cleavage. inhibition, % at 6.95 µM. 370,000 tested, 0.83% active. AID 720648;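 active means inhibition above the mean of compounds lying between control limits plus 3 SD, set per campaign, cut at about 8.5% in these data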
DDE Tn7 FP inh = inhibitors of Tn7 peptide binding to human fibrin DD(E). P02675. FP displacement of FITC-Tn7 peptide from fibrin DD(E); 0% = median of compound wells per plate. inhibition, % at 8.3 µM. 370,000 tested, 0.13% active. AID 720508;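 active means inhibition above the mean of compounds falling within the control limits plus 3 SD of them, cut at about 14% in these data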
Target sequence (P02675 whole entry, looked up): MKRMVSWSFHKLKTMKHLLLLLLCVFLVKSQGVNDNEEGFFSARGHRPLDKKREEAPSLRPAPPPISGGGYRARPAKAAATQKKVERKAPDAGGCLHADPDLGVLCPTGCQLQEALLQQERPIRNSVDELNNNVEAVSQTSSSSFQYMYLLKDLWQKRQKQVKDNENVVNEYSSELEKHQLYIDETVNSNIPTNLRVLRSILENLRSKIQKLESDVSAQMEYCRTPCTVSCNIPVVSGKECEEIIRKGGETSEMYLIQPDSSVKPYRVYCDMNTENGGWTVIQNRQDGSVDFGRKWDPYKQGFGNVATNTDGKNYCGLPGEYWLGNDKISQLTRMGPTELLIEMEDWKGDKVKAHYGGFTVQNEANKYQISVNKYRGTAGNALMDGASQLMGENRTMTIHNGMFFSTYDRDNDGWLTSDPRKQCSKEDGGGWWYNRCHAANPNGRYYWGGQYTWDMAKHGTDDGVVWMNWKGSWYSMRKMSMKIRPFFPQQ
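Assay system: Human fibrin DD(E) protein | Medium: Tris buffer with calcium and detergent, pH 7.8 | Reagent: 0.1 µM fluorescent Tn7 | Compound dosing: Single point at 8.3 µM | Times: 10 min preincubation, 3 h with tracer, room temperature | Detection: Fluorescence polarization of the labelled Tn7 tracer | Controls: Aha-Tn7 high control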
ADAM10 inh = inhibits human ADAM10; O14672; recombinant ADAM10, EDANS/DABCYL FRET peptide cleavage, 3 h; inhibition, % at 7 µM; 370,000 tested, 0.62% active; AID 720582;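 active means inhibition above a per-campaign cutoff equal to the mean of compounds falling between control-based bounds plus 3 SD, cut at about 20% in these data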
MT1-MMP act inh = blocks activation of human MT1-MMP | HT1080 RFP-PRO-GFP cells, GFP/RFP ratio fluorescence, overnight; percent of plate control window, DMSO zero | GFP/RFP ratio change, % at 20 µM | 360,000 tested, 0.061% active;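 active means GFP/RFP ratio change of at least 30% with cell ATP level not reduced by more than half and red fluorescence within 50% of control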
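Compound: 20 µM single dose, 1% DMSO / System: HT1080 RFP-PRO-GFP cells / Controls: DMSO and RFP-L50D-GFP cell wells / Read-out basis: GFP/RFP fluorescence ratio / Schedule: overnight compound exposure at 37 °C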
Tn6 DDE FP = inhibitors of Tn6 peptide binding to human fibrin DD(E) | P02675 | AID 720509 | 370,000 tested, 0.21% active | Fibrin DD(E) TRITC-Tn6 fluorescence polarization displacement | inhibition, % at 8.3 µM;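 active means inhibition above a per-campaign cutoff: mean of compounds within control limits plus 3 SD, cut at about 15% in these data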
ADAM10 counter = counter-screen for ADAM17 exosite inhibitors: inhibitors of human ADAM10. 2,900 tested, 47% active. inhibition, % at 6.95 µM. shares compounds with ADAM17 inh. recombinant ADAM10, EDANS/DABCYL FRET peptide cleavage, 3 h. AID 743256;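 active means mean inhibition over the triplicate runs exceeds the activity threshold set in the earlier primary screen, cut at about 20% in these data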
ADAM17 confirm = confirmation of inhibitors of human ADAM17 | recombinant ADAM17, EDANS/DABCYL QFRET peptide cleavage | 2,900 tested, 65% active | inhibition, % at 6.95 µM | shares compounds with ADAM17 inh;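 active means mean inhibition across replicates above the hit cutoff set in the primary screen, cut at about 8.5% in these data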
Numbers stand for hits; - = inactive; . = no result given.

SMILES	ADAM17 inh	DDE Tn7 FP inh	ADAM10 inh	MT1-MMP act inh	Tn6 DDE FP	ADAM10 counter	ADAM17 confirm
N#CCSc1nnc(COc2ccccc2)n1-c1ccccc1	11	-	-	-	-	-	-
COC(=O)[C@]12C[C@H](CC(=O)N3CCCCC3)C(=O)N(Cc3ccc4c(c3)OCO4)C1=C[C@H](COCc1ccccc1)O[C@@H]2C	-	-	-	.	-	.	.
O=S(=O)(c1ccccc1)N1CCC(n2cnc3ccccc32)CC1	9.7	-	-	-	-	-	-
C[C@@H](NC(=O)c1nc[nH]c1C(=O)N[C@@H](Cc1ccccc1)C(=O)OCc1ccccc1)c1ccccc1	12	-	-	-	-	30	17
C[C@@H]1CN([C@H](C)CO)C(=O)CCCn2nncc2CO[C@H]1CN(C)C(=O)Nc1ccc2c(c1)OCCO2	-	-	-	.	-	.	.
CN(CCOC(=O)CC1C=CCC1)C1CN(Cc2cn(Cc3ccccc3Cl)nn2)S(=O)(=O)C1 (configuration not stated)	-	-	-	.	-	.	.
CC1Oc2ccccc2N(CC(=O)Nc2ccc3c(c2)OCCO3)C1=O (configuration not stated)	10.0	-	-	-	-	-	-
C=CC[C@H](CC(=O)N[C@H](CO)Cc1ccccc1)C(=O)N[C@H](COC(=O)[C@@H](CC=C)Cc1ccc(F)cc1)Cc1c[nH]c2ccccc12	.	.	.	-	.	.	.
CC(=NNc1nc2ccccc2s1)c1ncccn1	-	-	-	-	-	.	.
COc1ccc(S(=O)(=O)N(C)C[C@H]2Oc3ccc(NS(=O)(=O)c4ccccc4)cc3CC(=O)N([C@H](C)CO)C[C@@H]2C)cc1	13	-	-	-	-	-	-
C/C(CC(=O)Nc1ccc(OCc2ccccc2)cc1)=N\NC(=O)C(=O)Nc1cccc(C)c1	11	-	-	-	-	-	-
Nc1[nH]c(C(=O)c2ccccc2)c(-c2cc(F)ccc2Br)c1C(=O)NCCc1c[nH]c2ccccc12	10	-	-	.	-	26	16
Cc1cccc(CNC(=O)Cn2ccc3cc(S(=O)(=O)N4CCCCCC4)ccc32)c1	-	-	-	-	-	.	.
NC(Cc1ccc(O)cc1)C(=O)NN=Cc1ccccc1Cl (configuration not stated)	-	-	-	.	-	.	.
CC(C)CNC(=S)NC1CC2CCCC(C1)N2Cc1cccs1 (configuration not stated)	12	-	-	-	-	-	-
O=C(CN1C(=O)NC2(CCCCC2)C1=O)Nc1ccc2c(c1)OCCCO2	11	-	-	-	-	-	-
CCCn1c(O)c(N=NC(=O)CNC(=O)/C=C/c2ccc(OC)cc2)c2ccccc21	-	-	-	-	-	.	.
Cc1ccc(-c2cc(C(=O)NN=Cc3ccc(N(C)C)cc3)[nH]n2)cc1C	-	-	-	.	-	.	.
COc1ccccc1NS(=O)(=O)c1cc(NC(=O)CNC(=O)c2ccccc2)ccc1C	9.1	-	-	-	-	-	-
COC(=O)c1cccc2c([N+](=O)[O-])c(NC(C)=O)cc(C(=O)OC)c12	-	-	-	.	-	.	.
CCCN1C(=O)c2ccc(C(=O)Nc3cc(C)on3)cc2C1=O	9.7	-	-	-	-	-	-
COC(=O)c1cc(=O)nc(NN=C(C)C)s1	-	-	-	.	-	.	.
CC(=O)Nc1ccc(NC(=O)C(C)OC(=O)C23CC4CC(CC(Cl)(C4)C2)C3)cc1 (configuration not stated)	9.9	-	-	-	-	-	-
C=CCN1C/C(=C/c2ccccc2)N2C(=O)CC(c3ccccc3)N=C12 (configuration not stated)	-	-	-	.	-	.	.
COC(=O)[C@]12C[C@H](CC(=O)NCc3ccc(C)o3)C(=O)N(Cc3ccccc3)C1=C[C@H](C1CCCC1)O[C@@H]2C	12	-	-	.	-	-	-
SMILES	ADAM17 inh	DDE Tn7 FP inh	ADAM10 inh	MT1-MMP act inh	Tn6 DDE FP	ADAM10 counter	ADAM17 confirm
Cc1cc(C)nc(SCC(=O)Nc2ccc(S(=O)(=O)Nc3nccs3)cc2)n1	-	-	-	-	-	.	.
COC(=O)[C@]12C[C@H](CC(=O)NCC3CCCCC3)C(=O)N(CCC3=CCCCC3)C1=C[C@H](C(C)C)O[C@@H]2C1CC1	-	-	-	.	-	.	.
CCN(CC)C(=O)c1nc[nH]c1C(=O)N(CC)CC	9.2	-	-	-	-	-	-
CN1CCS/C1=C/C=C1\SC(=S)N(CC(=O)O)C1=O	8.9	-	-	-	-	27	13
CCOC(=O)[C@]12CCCCC/C=C\1N(CCc1ccc(Cl)cc1)C(=O)[C@H]2CC(=O)NCc1ccccc1	11	-	-	.	-	25	12
COc1ccc(N2CCC(CNC(=O)Nc3ccccc3)C2)cc1 (configuration not stated)	14	-	-	-	-	-	-
COc1ccc(C(=O)C2(C(=O)NCc3ccccc3)CC(c3ccccc3C(F)(F)F)=NO2)cc1 (configuration not stated)	9.1	-	-	.	-	22	15
CN(C)S(=O)(=O)Oc1cccc(C(=O)Nc2ccc(Cl)c(Cl)c2)c1	9.2	-	-	-	-	35	20
Cc1ccc(S(=O)(=O)Nc2cc(=O)[nH]c(SCc3ccc(Cl)cc3)n2)cc1	12	-	-	-	-	20	17
C=CC(=O)Nc1cccc(Oc2nc(Nc3ccc(N4CCN(C)CC4)cc3OC)ncc2Cl)c1	-	-	-	.	-	.	.
CCOC(=O)[C@@]12CCC3=C1N(CCC3)C(=O)[C@H](CC(=O)N1CCC(c3ccccc3)CC1)C2	-	-	-	.	-	.	.
O=C(COn1nnc2ccc(S(=O)(=O)N3CCOCC3)cc21)NCCc1ccccc1	13	-	-	-	-	-	-
Cc1cc(C)c(OCC(=O)NCC2COc3ccccc3O2)c(C)c1 (configuration not stated)	15	-	-	-	-	-	-
COc1ccc(C2C(C(=O)N3CCOCC3)=C(C)NC3=C2C(=O)CC(C)(C)C3)cc1O (configuration not stated)	-	-	-	-	-	.	.
COc1cccc(CNC(=O)[C@H]2CCCN2C(=O)[C@H]2CCCN2C(=O)c2ccc(OC(F)(F)F)cc2)c1	-	-	-	.	-	.	.
C=CCn1c(COc2ccccc2)nnc1SCC(=O)Nc1ccc(S(=O)(=O)Nc2cc(C)nc(C)n2)cc1	-	-	-	.	-	.	.
Nc1nc2c(ncn2[C@@H]2O[C@H](C(=O)NCCCc3ccccc3)[C@@H](O)[C@H]2O)c(=O)[nH]1	-	-	-	.	-	.	.
CCN(c1ccccc1)S(=O)(=O)c1c[nH]c2ccc([N+](=O)[O-])cc12	9.3	-	-	-	-	32	16
COC(=O)C1=C(C)N(c2cccc(C)c2)C(=O)/C1=C\c1cccs1	8.7	-	-	-	-	-	-
Cc1ccc(-n2c(SCC(=O)NNC(=S)Nc3ccccc3)nc3ccccc3c2=O)cc1	12	-	-	-	-	37	11
COc1ccc(-c2cc(C(=O)N=Nc3c(O)[nH]c4ccccc34)[nH]n2)cc1	-	-	-	.	-	.	.

Screens from PubChem BioAssay.
